In ChEMBL document CHEMBL3272290, “Contragestational agents. 1. Steroidal O-aryloximes” (J Med Chem, 1977) one finds Activity data, which are given here for 48 molecules.

Format in all cases: functional
Common to all, as to set-up: scale not given: the % may be the effect or the level left

For assay [1], the system named is Rattus norvegicus. In words: Antifertility activity in Wistar rat assessed as inhibition of preimplantive gestation by measuring resorptions at 40 mg/kg, po administered in days 9 to 12 of pregnancy measured on day 21. In short, it runs like this: (§1)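 Groups of five pregnant female Wistar-derived rats dosed orally on days 9–12 of pregnancy, in sesame oil at 0.5 mL per 200 g body weight. Read-out was the percentage of resorptions.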

The subject of assay [2] is Rattus norvegicus. In words: Antifertility activity in Wistar rat assessed as inhibition of preimplantive gestation by measuring resorptions at 20 mg/kg, po administered in days 9 to 12 of pregnancy measured on day 21. Summed up: as §1
Assay [3] deals with Rattus norvegicus. In words: Antifertility activity in Wistar rat assessed as inhibition of preimplantive gestation by measuring resorptions at 5 mg/kg, po administered in days 9 to 12 of pregnancy measured on day 21. Summed up:
as §1

Assay [4] deals with Rattus norvegicus. In words: Antifertility activity in Wistar rat assessed as inhibition of preimplantive gestation by measuring resorptions at 2.5 mg/kg, po administered in days 9 to 12 of pregnancy measured on day 21. Summed up:
as §1

Take `C[C@]12CC/C(=N\Oc3ccc([N+](=O)[O-])cc3Cl)C[C@@H]1CC[C@@H]1[C@@H]2CC[C@]2(C)[C@@H](O)CC[C@@H]12`: the Activity in the assay on Rattus norvegicus [1] is on record as 5.8%.

Turning to `C[C@]12CC/C(=N\Oc3ccc([N+](=O)[O-])cc3)C[C@@H]1CC[C@@H]1[C@@H]2CC[C@]2(C)[C@@H](O[N+](=O)[O-])CC[C@@H]12`, the Activity in the assay with Rattus norvegicus [1] was found to be 30.8%. As to `C[C@]12CC[C@H]3[C@@H](CCC4=C/C(=N/Oc5ccccn5)CC[C@@H]43)[C@@H]1CC[C@@H]2O`, the Activity with Rattus norvegicus [2] was found to be 100%.

Take `C[C@]12CC[C@H]3[C@@H](CCC4=C/C(=N/Oc5ccccc5[N+](=O)[O-])CC[C@@H]43)[C@@H]1CC[C@@H]2O`: the Activity in the assay on Rattus norvegicus [1] is reported as 11.9%.

Take `C[C@]12CC/C(=N\Oc3ccc([N+](=O)[O-])cc3)C[C@@H]1CC[C@@H]1[C@@H]2CC[C@]2(C)[C@@H](N)CC[C@@H]12`: the Activity in the assay on Rattus norvegicus [1] is on record as 2%. Take `C[C@]1(O)CC[C@H]2[C@@H]3CC[C@H]4C/C(=N/Oc5ccc([N+](=O)[O-])cc5[N+](=O)[O-])CC[C@@H]4[C@H]3CC[C@@]21C`: the Activity in the assay with Rattus norvegicus [1] is 9.5%. Turning to `C[C@]12CC[C@H]3[C@@H](CCC4=C/C(=N/Oc5ccc([N+](=O)[O-])cc5)C=C[C@@]43C)[C@@H]1CC[C@@H]2O`, the Activity in the assay with Rattus norvegicus [2] amounted to 6%.

Turning to `C[C@]12CC[C@H]3[C@@H](CCC4=C/C(=N/Oc5ccc([N+](=O)[O-])cc5)CC[C@@H]43)[C@@H]1CC[C@@H]2O`, the Activity in the assay with Rattus norvegicus [2] came to 63.9%.

As to `C[C@]12CC/C(=N\Oc3ccccc3)C[C@H]1CC[C@@H]1[C@@H]2CC[C@]2(C)[C@@H](O)CC[C@@H]12`, the Activity with Rattus norvegicus [1] amounted to 11.9%. Take `CC(=O)O[C@H]1CC[C@H]2[C@@H]3CC[C@H]4C/C(=N/Oc5ccc([N+](=O)[O-])cc5)C[C@H](C)[C@]4(C)[C@H]3CC[C@]12C`: in the assay on Rattus norvegicus [1], the Activity is given as 5.8%. For `CCCCCCC(=O)O[C@H]1CC[C@H]2[C@@H]3CC[C@H]4C/C(=N/Oc5ccc([N+](=O)[O-])cc5)CC[C@]4(C)[C@H]3CC[C@]12C`, the Activity in the assay with Rattus norvegicus [3] is recorded as 100%. With `C[C@]12CC[C@H]3[C@@H](CCC4=C/C(=N/Oc5ccc([N+](=O)[O-])cc5)CC[C@@]43C)[C@@H]1CC[C@@H]2O`, the Activity in the assay with Rattus norvegicus [1] came out at 93.8%.

Take `C[C@]12CC/C(=N\Oc3ccccn3)C[C@@H]1CC[C@@H]1[C@@H]2CC[C@]2(C)[C@@H](O)CC[C@@H]12`: in the assay with Rattus norvegicus [1], the Activity is listed as 0%. Consider `C[C@]12CC/C(=N\Oc3ccc(C#N)cc3)C[C@@H]1CC[C@@H]1[C@@H]2CC[C@]2(C)[C@@H](O)CC[C@@H]12`, for which the Activity in the assay on Rattus norvegicus [1] is given as 12.9%.

On to `C[C@]12CC[C@H]3[C@@H](CCC4=C/C(=N/Oc5ccccn5)CC[C@@]43C)[C@@H]1CC[C@@H]2O`, for which the Activity in the assay with Rattus norvegicus [1] is recorded as 75.9%. With `C[C@]12CC/C(=N\Oc3ccc([N+](=O)[O-])cc3)C[C@H]1CC[C@@H]1[C@@H]2CC[C@]2(C)[C@@H](O)CC[C@@H]12`, in the assay on Rattus norvegicus [1], the Activity was 10.9%.

As to `CC(=O)O[C@H]1CC[C@H]2[C@@H]3CC[C@H]4C/C(=N/Oc5ccccc5[N+](=O)[O-])CC[C@]4(C)[C@H]3CC[C@]12C`, in the assay with Rattus norvegicus [1], the Activity worked out at 4%. For the molecule `CC(=O)O[C@H]1CC[C@H]2[C@@H]3CC[C@H]4C/C(=N/Nc5ccc([N+](=O)[O-])cc5)CC[C@]4(C)[C@H]3CC[C@]12C`, the Activity with Rattus norvegicus [1] was 7.7%.

For `C[C@]12CC/C(=N\Oc3ccccc3)C[C@@H]1CC[C@@H]1[C@@H]2CC[C@]2(C)[C@@H](O)CC[C@@H]12`, the Activity in the assay on Rattus norvegicus [1] is given as 1.9%. Take `C[C@]12C[C@@H](Br)/C(=N\Oc3ccc([N+](=O)[O-])cc3)C[C@@H]1CC[C@@H]1[C@@H]2CC[C@]2(C)[C@@H](O)CC[C@@H]12`: the Activity with Rattus norvegicus [4] came to 100%. As to `C[C@]12CC/C(=N\Oc3ccc([N+](=O)[O-])cc3)C[C@@H]1CC[C@@H]1[C@@H]2CC[C@@]2(C)[C@H]1CCC21SCCS1`, in the assay with Rattus norvegicus [1], the Activity is 4%.

In the case of `C[C@]12CC/C(=N\OCc3ccc(Br)c(O)c3)C[C@@H]1CC[C@@H]1[C@@H]2CC[C@]2(C)[C@@H](O)CC[C@@H]12`, the Activity in the assay on Rattus norvegicus [1] was found to be 8.8%. Turning to `C[C@]12C[C@@H](Br)/C(=N\Oc3ccc([N+](=O)[O-])cc3)C[C@@H]1CC[C@@H]1[C@@H]2CC[C@]2(C)C(=O)CC[C@@H]12`, the Activity in the assay with Rattus norvegicus [4] is listed as 100%. For `C[C@]12CC/C(=N\Oc3ccc([N+](=O)[O-])cc3[N+](=O)[O-])C=C1CC[C@@H]1[C@@H]2CC[C@@]2(C)[C@H]1CC[C@]2(C)O`, in the assay on Rattus norvegicus [2], the Activity is 2.2%. Turning to `C[C@]12CC[C@H]3[C@@H](CCC4=C/C(=N/Oc5ccc(C(F)(F)F)cc5)CC[C@@]43C)[C@@H]1CC[C@@H]2O`, the Activity in the assay on Rattus norvegicus [1] is reported as 11.8%. Still for that read-out and setting: the figure for `Cc1cc([N+](=O)[O-])ccc1O/N=C1\CC[C@@]2(C)[C@@H](CC[C@@H]3[C@@H]2CC[C@]2(C)[C@@H](O)CC[C@@H]32)C1` is 5.7%. `C[C@]12CC/C(=N\Oc3ccc([N+](=O)[O-])cc3)C[C@@H]1CC[C@@H]1[C@@H]2CC[C@]2(C)[C@@H](O)CC[C@@H]12`: the Activity in the assay with Rattus norvegicus [4] was 100%. Consider `C#C[C@]1(O)CC[C@H]2[C@@H]3CC[C@H]4C/C(=N/Oc5ccc([N+](=O)[O-])cc5)CC[C@]4(C)[C@H]3CC[C@@]21C`, for which the Activity in the assay on Rattus norvegicus [1] is listed as 76.9%.

Turning to `C[C@]12CC[C@H]3[C@@H](CCC4=C/C(=N/Oc5ccccc5)CC[C@@H]43)[C@@H]1CC[C@@H]2O`, in the assay on Rattus norvegicus [1], the Activity is given as 100%.

For `CC(=O)O[C@H]1CC[C@H]2[C@@H]3CC[C@H]4C/C(=N/Sc5ccc([N+](=O)[O-])cc5)CC[C@]4(C)[C@H]3CC[C@]12C`, the Activity in the assay on Rattus norvegicus [1] worked out at 7.5%. `C[C@]12CC/C(=N\Oc3ccc([N+](=O)[O-])cc3)C[C@@H]1CC[C@@H]1[C@@H]2CC[C@@]2(C)[C@H]1CC[C@]2(C)O`: in the assay with Rattus norvegicus [1], the Activity was found to be 14.7%. For the molecule `C[C@]12CC[C@H]3[C@@H](CC[C@H]4C/C(=N/Oc5ccc([N+](=O)[O-])cc5[N+](=O)[O-])CC[C@@H]43)[C@@H]1CC[C@@H]2O`, the Activity in the assay with Rattus norvegicus [1] amounted to 16.4%. On the same count and under the same terms, the figure for `C[C@]12CC/C(=N\Oc3ccc([N+](=O)[O-])cn3)C[C@@H]1CC[C@@H]1[C@@H]2CC[C@]2(C)[C@@H](O)CC[C@@H]12` is 6%.

In the case of `C[C@]12CC/C(=N\OCc3ccccc3)C[C@@H]1CC[C@@H]1[C@@H]2CC[C@]2(C)[C@@H](O)CC[C@@H]12`, in the assay on Rattus norvegicus [1], the Activity was 13.3%. For `C[C@]12CC/C(=N\Oc3ccc(C(F)(F)F)cc3)C[C@@H]1CC[C@@H]1[C@@H]2CC[C@]2(C)[C@@H](O)CC[C@@H]12`, the Activity with Rattus norvegicus [1] is 4.8%.

With `C[C@]12CC/C(=N\Oc3ccc([N+](=O)[O-])cc3[N+](=O)[O-])C[C@H]1CC[C@@H]1[C@@H]2CC[C@]2(C)[C@@H](O)CC[C@@H]12`, in the assay on Rattus norvegicus [1], the Activity is on record as 5.4%. `C[C@]12CC[C@H]3[C@@H](CC[C@H]4C/C(=N/Oc5ccc([N+](=O)[O-])cc5)CC[C@@H]43)[C@@H]1CC[C@@H]2O`: the Activity in the assay with Rattus norvegicus [1] is recorded as 9.8%. On the same count and under the same terms, next, `CC(=O)[C@H]1CC[C@H]2[C@@H]3CC[C@H]4C/C(=N/Oc5ccc([N+](=O)[O-])cc5)CC[C@]4(C)[C@H]3CC[C@]12C`: 4%.

`CC(=O)O[C@H]1CC[C@H]2[C@@H]3CC[C@H]4CC(=O)CC[C@]4(C)[C@H]3CC[C@]12C`: in the assay on Rattus norvegicus [1], the Activity came out at 5%. Regarding `C[C@]12CC[C@H]3[C@@H](CCC4=C/C(=N/Oc5ccc([N+](=O)[O-])cc5[N+](=O)[O-])CC[C@@H]43)[C@@H]1CC[C@@H]2O`, the Activity in the assay with Rattus norvegicus [2] worked out at 100%. Take `CC12CC[C@H]3[C@@H](CC[C@H]4C/C(=N/Oc5ccc([N+](=O)[O-])cc5)[C@H](Cl)C[C@@]43C)[C@@H]1CCC2=O` (single isomer, unassigned): the Activity in the assay on Rattus norvegicus [4] is given as 100%. For the molecule `C[C@@]12CCC[C@H]1[C@@H]1CC[C@H]3C/C(=N/Oc4ccc([N+](=O)[O-])cc4)CC[C@]3(C)[C@H]1CC2`, the Activity in the assay on Rattus norvegicus [1] was found to be 0%. For `C[C@]12CC[C@H]3[C@@H](CCC4=C/C(=N/Oc5ccc([N+](=O)[O-])cc5[N+](=O)[O-])C=C[C@@]43C)[C@@H]1CC[C@@H]2O`, in the assay on Rattus norvegicus [2], the Activity is recorded as 92.6%. For the molecule `CC(=O)O[C@H]1CC[C@H]2[C@@H]3CC[C@H]4C/C(=N/Oc5ccc([N+](=O)[O-])cc5)[C@H](Br)C[C@]4(C)[C@H]3CC[C@]12C`, the Activity in the assay with Rattus norvegicus [4] worked out at 100%. As for `C[C@]12CC/C(=N\Oc3ccc([N+](=O)[O-])cc3[N+](=O)[O-])C[C@@H]1CC[C@@H]1[C@@H]2CC[C@]2(C)[C@@H](O)CC[C@@H]12`, in the assay with Rattus norvegicus [1], the Activity was 8.2%. `CC(=O)O[C@H]1CC[C@H]2[C@@H]3CCC4C/C(=N/Oc5ccc([N+](=O)[O-])cc5)C=C[C@]4(C)[C@H]3CC[C@]12C` (stereo partly drawn): the Activity with Rattus norvegicus [1] was determined as 2%. Regarding `Cc1cc(O/N=C2\CC[C@@]3(C)[C@@H](CC[C@@H]4[C@@H]3CC[C@]3(C)[C@@H](O)CC[C@@H]43)C2)ccc1[N+](=O)[O-]`, in the assay with Rattus norvegicus [1], the Activity is given as 13.1%. Consider `C#C[C@]1(O)CC[C@H]2[C@@H]3CCC4=C/C(=N/Oc5ccc([N+](=O)[O-])cc5)CC[C@@H]4[C@H]3CC[C@@]21C`, for which, in the assay on Rattus norvegicus [1], the Activity came to 25%.
